Source: ChEMBL document CHEMBL4406804, “Discovery of a Potent Steroidal Glucocorticoid Receptor Antagonist with Enhanced Selectivity against the Progesterone and Androgen Receptors (OP-3633)” (J Med Chem, 2019)
In brackets after ≈: the same amount, converted by molar mass.

What was measured:
Androgen receptor [1] = molecular target: T1, Androgen receptor (Homo sapiens, UniProt P10275); experiment: Antagonist activity at human androgen receptor in human LNCAP cells harboring firefly luciferase gene after 20 hrs by One-Glo luciferase reporter gene assay; type: cell-based
T1 sequence (P10275 whole entry): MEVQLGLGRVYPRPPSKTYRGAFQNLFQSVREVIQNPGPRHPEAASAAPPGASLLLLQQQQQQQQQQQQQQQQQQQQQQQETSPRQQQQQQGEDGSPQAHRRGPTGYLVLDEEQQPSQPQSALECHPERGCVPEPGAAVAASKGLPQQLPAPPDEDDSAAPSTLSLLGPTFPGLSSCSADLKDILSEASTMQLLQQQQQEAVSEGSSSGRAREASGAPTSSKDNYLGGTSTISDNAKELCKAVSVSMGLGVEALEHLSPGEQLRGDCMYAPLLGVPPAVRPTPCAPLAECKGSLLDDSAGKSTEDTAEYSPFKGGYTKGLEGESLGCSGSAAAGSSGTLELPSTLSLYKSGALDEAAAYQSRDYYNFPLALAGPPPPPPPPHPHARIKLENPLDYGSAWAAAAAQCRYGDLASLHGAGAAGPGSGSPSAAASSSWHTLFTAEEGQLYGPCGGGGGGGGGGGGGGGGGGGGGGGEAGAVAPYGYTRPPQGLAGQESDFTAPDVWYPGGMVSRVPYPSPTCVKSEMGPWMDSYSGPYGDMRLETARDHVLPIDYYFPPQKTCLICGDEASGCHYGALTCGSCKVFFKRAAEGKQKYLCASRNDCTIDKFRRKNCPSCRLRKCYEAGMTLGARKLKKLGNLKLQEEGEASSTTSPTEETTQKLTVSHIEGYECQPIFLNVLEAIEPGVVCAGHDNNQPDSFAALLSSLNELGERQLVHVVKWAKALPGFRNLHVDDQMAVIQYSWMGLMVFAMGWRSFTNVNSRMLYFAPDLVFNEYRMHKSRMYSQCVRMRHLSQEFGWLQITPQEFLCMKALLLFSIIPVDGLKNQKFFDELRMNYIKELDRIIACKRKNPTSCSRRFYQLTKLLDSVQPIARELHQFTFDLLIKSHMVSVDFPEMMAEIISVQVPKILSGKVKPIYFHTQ
How it was run: (§1)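 Cell-based luciferase reporter assays for GR, AR and PR, run in agonist and antagonist modes. Potency and Emax are averages of at least two determinations, reported with SD.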

Glucocorticoid receptor = molecular target: T2, Glucocorticoid receptor (Homo sapiens, UniProt P04150); experiment: Antagonist activity at human glucocorticoid receptor expressed in CHO-K1 cells harboring firefly luciferase gene after 20 hrs by One-Glo luciferase reporter gene assay; type: cell-based
T2 sequence (P04150 whole entry): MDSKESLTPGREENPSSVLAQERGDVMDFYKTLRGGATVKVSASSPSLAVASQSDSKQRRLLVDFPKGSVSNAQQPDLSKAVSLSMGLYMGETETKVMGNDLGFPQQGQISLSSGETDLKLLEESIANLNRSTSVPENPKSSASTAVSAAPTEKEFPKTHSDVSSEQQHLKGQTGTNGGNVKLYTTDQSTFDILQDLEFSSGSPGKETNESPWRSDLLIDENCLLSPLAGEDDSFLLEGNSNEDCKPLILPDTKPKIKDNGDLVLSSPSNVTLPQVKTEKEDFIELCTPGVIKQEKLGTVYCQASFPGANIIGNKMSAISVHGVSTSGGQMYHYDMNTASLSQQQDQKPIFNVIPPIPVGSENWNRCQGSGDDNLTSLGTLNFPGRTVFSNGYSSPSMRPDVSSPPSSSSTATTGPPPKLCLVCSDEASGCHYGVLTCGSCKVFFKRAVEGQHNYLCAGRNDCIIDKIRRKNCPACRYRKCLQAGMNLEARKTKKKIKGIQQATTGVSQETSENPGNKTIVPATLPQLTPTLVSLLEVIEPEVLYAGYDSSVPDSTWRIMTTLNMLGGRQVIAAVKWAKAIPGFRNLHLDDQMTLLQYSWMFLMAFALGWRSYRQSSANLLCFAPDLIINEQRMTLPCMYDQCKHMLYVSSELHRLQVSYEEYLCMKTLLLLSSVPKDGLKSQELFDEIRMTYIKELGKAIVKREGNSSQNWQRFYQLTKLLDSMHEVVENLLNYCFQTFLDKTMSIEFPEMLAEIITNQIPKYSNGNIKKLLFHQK

Androgen receptor [2] = molecular target: T1, Androgen receptor; experiment: Agonist activity at human androgen receptor in human LNCAP cells harboring firefly luciferase gene after 20 hrs by One-Glo luciferase reporter gene assay relative to mifepristone; type: cell-based; how it was run: as §1
CYP3A4 = CYP3A4 (Homo sapiens, UniProt P08684); experiment: Inhibition of CYP3A4 (unknown origin) at 10 uM using midazolam as substrate relative to control; type: ADME; details: probe midazolam
Cytochrome P450 3A4 = Cytochrome P450 3A4 (Homo sapiens, UniProt P08684); experiment: Inhibition of CYP3A4 (unknown origin) using midazolam as substrate; type: ADME
[3] = Clearance in rat at 0.5 mg/kg, iv; type: ADME, organism-based; details: in vivo
How it was run: (§2)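 Rat PK study. The iv dose of 0.5 mg/kg was given in 10% DMSO, 70% PEG 400 and 20% water. The oral dose of 5 mg/kg was given in 5% DMSO / 95% of 0.2% Tween 80 in 0.25% CMC, adjusted to pH 4 for one compound. Read-outs were CL, Vss, iv t1/2, F, Cmax and AUC.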

[4] = Half-life in rat at 0.5 mg/kg, iv; type: ADME, organism-based; details: in vivo; how it was run: as §2
[5] = Cmax in rat at 5 mg/kg, po; type: ADME, organism-based; design: dose 5 mg/kg, route oral; details: in vivo; how it was run: as §2
[6] = AUC in rat at 5 mg/kg, po; type: ADME, organism-based; details: in vivo; how it was run: as §2
[7] = Volume of distribution at steady state in dog at 0.5 mg/kg, iv; type: ADME, organism-based, Canis lupus familiaris; details: in vivo, read-out: Vdss
[8] = AUC in dog at 5 mg/kg, po; type: ADME, organism-based, Canis lupus familiaris; details: in vivo
[9] = Volume of distribution at steady state in mini-pig at 0.5 mg/kg, iv; type: ADME, organism-based, Sus scrofa domesticus; details: in vivo, read-out: Vdss
[10] = Half-life in mini-pig at 0.5 mg/kg, iv; type: ADME, organism-based, Sus scrofa domesticus; details: in vivo
[11] = Oral bioavailability in mini-pig at 5 mg/kg; type: ADME, organism-based, Sus scrofa domesticus; details: in vivo
[12] = Solubility of compound in fasted state simulated gastric fluid at pH 1.2; type: physicochemical
Mus musculus = experiment: In vivo antagonist activity at glucocorticoid receptor in tumor of human HCC1806 cells xenografted in hsd:athymic Nude-Foxn1nu mouse assessed as reduction in cortisol-stimulated FKBP5 mRNA expression at 150 mg/kg, po administered as single dose via gavage and measured at 6 hrs post cortisol addition by qRT-PCR analysis (reference value: 2.3 to 4); type: functional
How it was run: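 HCC1806 TNBC xenograft tumors in mice. Cortisol 5 mg/kg given orally as a bolus to activate GR. The compound was given as a single oral gavage dose of 150 mg/kg, with vehicle controls. Tumors were collected 3 and 6 h after cortisol, and FKBP5 mRNA was measured by RT-qPCR relative to vehicle. n = 3 mice/group. One-way ANOVA with Dunnett's test versus vehicle.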

[13] = Toxicity in female rat assessed as effect on clinical observation at 250 mg/kg/day, po administered once daily via gavage for 14 days; type: organism-based; details: in vivo, 336 h
[14] = Toxicity in female rat assessed as effect on food consumption at 250 mg/kg/day, po administered once daily via gavage for 14 days; type: organism-based; details: in vivo, 336 h

Chain of Cytochrome P450 3A4 (P08684 whole entry): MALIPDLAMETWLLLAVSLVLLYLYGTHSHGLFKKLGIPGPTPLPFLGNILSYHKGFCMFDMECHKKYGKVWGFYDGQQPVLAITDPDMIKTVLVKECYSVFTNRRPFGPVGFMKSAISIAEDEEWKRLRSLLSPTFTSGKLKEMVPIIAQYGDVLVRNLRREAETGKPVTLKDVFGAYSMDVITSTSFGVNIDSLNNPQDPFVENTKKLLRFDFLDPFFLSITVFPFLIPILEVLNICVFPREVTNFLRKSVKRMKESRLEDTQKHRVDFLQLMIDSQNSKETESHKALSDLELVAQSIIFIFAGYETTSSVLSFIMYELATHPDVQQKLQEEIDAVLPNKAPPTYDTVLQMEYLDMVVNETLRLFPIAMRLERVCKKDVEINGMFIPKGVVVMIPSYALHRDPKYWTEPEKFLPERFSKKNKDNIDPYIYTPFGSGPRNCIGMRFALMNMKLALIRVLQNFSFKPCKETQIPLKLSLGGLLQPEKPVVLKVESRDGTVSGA
Chain of CYP3A4 (P08684 whole entry): as above

With `CC#C[C@]1(O)CC[C@H]2[C@@H]3CCC4=CC(=O)CC[C@]4(C)[C@H]3[C@@H](c3ccc(N(C)C)cc3)C[C@@]21C` the IC50 (Androgen receptor [1]) was 0.912 µM, the IC50 (Glucocorticoid receptor) was 0.029 µM and the Emax at 20 h (Androgen receptor [2]) was 13.3%. For the same compound, the inhibition at 10 µM (CYP3A4) was 34%, the IC50 (Cytochrome P450 3A4) was over 10 µM and the clearance [3] was 3.1 L/h/kg. For the same compound, the half-life [4] was 1.8 h, the Cmax [5] was 0.518 µg/mL and the AUC [6] was 1.02 µg·h/mL. It also gave a Vd [7] of 8.32 L/kg, an AUC [8] of 5.93 µg·h/mL and a Vd [9] of 1.45 L/kg. The half-life [10] was 2.71 h, the bioavailability [11] was 35.9% and the solubility [12] was 1130 µM (≈ 504 µg/mL). For the same compound, the “fold change (FC)” value (Mus musculus) was 2.3, the Activity [13] was “Non-Toxic” and the Activity [14] was “Non-Toxic”.
